Data: ChEMBL document CHEMBL4007420, “Structural Optimization and Pharmacological Evaluation of Inhibitors Targeting Dual-Specificity Tyrosine Phosphorylation-Regulated Kinases (DYRK) and CDC-like kinases (CLK) in Glioblastoma” (J Med Chem, 2017)
Calls of active or inactive are those of the source. The calls are words filed in the database; no cut-off is given here.

How the values were obtained:
Homo sapiens = species: Homo sapiens; test: Inhibition of tubulin (unknown origin) polymerization
[1] = target: T1, Dual specificity tyrosine-phosphorylation-regulated kinase 2 (Homo sapiens, UniProt Q92630); test: Inhibition of DYRK2 (unknown origin) using woodtide as substrate after 40 mins in presence of [gamma-33P]ATP by microbeta scintillation counting
T1 sequence (Q92630 whole entry): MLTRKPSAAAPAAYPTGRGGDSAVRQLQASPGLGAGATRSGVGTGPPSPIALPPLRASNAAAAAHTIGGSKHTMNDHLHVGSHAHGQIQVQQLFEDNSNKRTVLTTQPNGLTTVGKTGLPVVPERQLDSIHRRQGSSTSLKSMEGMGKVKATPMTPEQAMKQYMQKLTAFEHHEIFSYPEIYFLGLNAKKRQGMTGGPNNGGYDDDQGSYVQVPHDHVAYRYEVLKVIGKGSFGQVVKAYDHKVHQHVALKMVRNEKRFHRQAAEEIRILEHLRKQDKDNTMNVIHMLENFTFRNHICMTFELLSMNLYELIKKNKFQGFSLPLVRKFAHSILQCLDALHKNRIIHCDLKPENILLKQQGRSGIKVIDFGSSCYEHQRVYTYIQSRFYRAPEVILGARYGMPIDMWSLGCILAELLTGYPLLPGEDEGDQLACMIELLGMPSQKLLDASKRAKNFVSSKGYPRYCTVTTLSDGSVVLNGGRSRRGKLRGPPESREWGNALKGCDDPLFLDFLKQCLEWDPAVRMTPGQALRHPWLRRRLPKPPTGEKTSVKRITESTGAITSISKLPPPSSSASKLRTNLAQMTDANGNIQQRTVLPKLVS

[2] = target: Dual specificity tyrosine-phosphorylation-regulated kinase 1A (Homo sapiens, UniProt Q13627); test: Inhibition of DYRK1A (unknown origin) using woodtide as substrate after 10 mins in presence of [gamma-33P]ATP by microbeta scintillation counting
[3] = target: Dual specificity tyrosine-phosphorylation-regulated kinase 1B (Homo sapiens, UniProt Q9Y463); test: Inhibition of DYRK1B (unknown origin) using woodtide as substrate after 40 mins in presence of [gamma-33P]ATP by microbeta scintillation counting
Sequence of Dual specificity tyrosine-phosphorylation-regulated kinase 1B (Q9Y463 whole entry): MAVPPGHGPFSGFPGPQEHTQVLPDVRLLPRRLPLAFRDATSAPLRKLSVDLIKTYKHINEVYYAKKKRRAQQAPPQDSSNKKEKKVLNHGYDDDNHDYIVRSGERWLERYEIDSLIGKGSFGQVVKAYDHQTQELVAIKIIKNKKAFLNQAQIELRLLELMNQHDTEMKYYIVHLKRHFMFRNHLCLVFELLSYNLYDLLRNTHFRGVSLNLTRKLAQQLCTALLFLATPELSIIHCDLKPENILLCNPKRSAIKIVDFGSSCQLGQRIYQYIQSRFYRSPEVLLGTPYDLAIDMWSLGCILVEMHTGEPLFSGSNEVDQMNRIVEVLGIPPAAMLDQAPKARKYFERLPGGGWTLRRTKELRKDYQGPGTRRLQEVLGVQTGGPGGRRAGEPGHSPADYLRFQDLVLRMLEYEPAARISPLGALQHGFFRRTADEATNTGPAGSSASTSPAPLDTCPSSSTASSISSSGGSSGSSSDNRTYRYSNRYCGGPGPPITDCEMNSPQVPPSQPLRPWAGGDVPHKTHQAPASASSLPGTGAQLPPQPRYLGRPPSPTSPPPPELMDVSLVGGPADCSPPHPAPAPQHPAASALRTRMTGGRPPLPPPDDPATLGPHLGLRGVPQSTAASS

[4] = target: Dual specificity protein kinase CLK1 (Homo sapiens, UniProt P49759); test: Inhibition of CLK1 (unknown origin) using KKGRSRSRSRSRSR as substrate after 40 mins in presence of [gamma-33P]ATP by microbeta scintillation counting
Sequence of Dual specificity protein kinase CLK1 (P49759 whole entry): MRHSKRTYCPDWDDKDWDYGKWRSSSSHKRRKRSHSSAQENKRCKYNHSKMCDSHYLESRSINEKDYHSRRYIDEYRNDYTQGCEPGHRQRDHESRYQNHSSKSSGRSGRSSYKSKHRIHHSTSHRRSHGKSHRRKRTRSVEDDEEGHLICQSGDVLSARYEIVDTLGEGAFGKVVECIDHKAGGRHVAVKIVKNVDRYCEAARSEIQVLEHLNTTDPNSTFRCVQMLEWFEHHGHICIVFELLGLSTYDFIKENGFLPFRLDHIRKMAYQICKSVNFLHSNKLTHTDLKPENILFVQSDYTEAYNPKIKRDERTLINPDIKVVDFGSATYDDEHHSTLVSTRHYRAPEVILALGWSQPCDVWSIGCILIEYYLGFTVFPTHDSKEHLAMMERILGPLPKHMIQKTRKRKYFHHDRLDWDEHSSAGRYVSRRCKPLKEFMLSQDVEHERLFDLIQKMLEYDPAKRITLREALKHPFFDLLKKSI
Summary of the method: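 CLK1 was assayed with RS peptide substrate at 100 µM ATP.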

[5] = Cytotoxicity against patient-derived RN1 cells assessed as reduction in cell viability after 3 days by Alamar blue assay; type: functional, cell-based; details: Homo sapiens, RN1, 72 h
Summary of the method: (§1)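 The patient-derived glioblastoma lines were grown as stem cells under defined conditions to keep the phenotype and genotype of the resected tumours. Viability after treatment was read with Alamar blue.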

[6] = Cytotoxicity against patient-derived WK1 cells assessed as reduction in cell viability after 5 days by Alamar blue assay; type: functional, cell-based; details: Homo sapiens, WK1, 120 h; summary of the method: as §1
[7] = Cytotoxicity against patient-derived JK2 cells assessed as reduction in cell viability after 3 days by Alamar blue assay; type: functional, cell-based; details: Homo sapiens, JK2, 72 h; summary of the method: as §1
[8] = Cytotoxicity against patient-derived SJH1 cells assessed as reduction in cell viability after 3 days by Alamar blue assay; type: functional, cell-based; details: Homo sapiens, SJH1, 72 h; summary of the method: as §1
A 172 [9] = test: Cytotoxicity against human A172 cells assessed as reduction in cell viability after 3 days by Alamar blue assay; type: functional, cell-based; details: A 172, 72 h
U-251 [10] = test: Cytotoxicity against human U251 cells assessed as reduction in cell viability after 3 days by Alamar blue assay; type: functional, cell-based; details: U-251, 72 h
U-251 [11] = test: Antimigratory activity in human U251 cells assessed as velocity of migration at 1 uM measured up to 20 hrs by wound scratch assay (reference value: 2159 to 2653 micrometer/hr); type: functional
Summary of the method: (§2)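 Wound-healing migration assay: cell movement across the wound is measured as velocity (µm/h). Compounds were tested at 0, 1.0, 5.0 and 10.0 µM. Values are mean ± SEM of 3 independent experiments.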

U-251 [12] = test: Antimigratory activity in human U251 cells assessed as velocity of migration at 5 uM measured up to 20 hrs by wound scratch assay (reference value: 2159 to 2653 micrometer/hr); type: functional; summary of the method: as §2
U-251 [13] = test: Antimigratory activity in human U251 cells assessed as velocity of migration at 10 uM measured up to 20 hrs by wound scratch assay (reference value: 2159 to 2653 micrometer/hr); type: functional; summary of the method: as §2
U-251 [14] = test: Antiinvasive activity in human U251 cells assessed as velocity of invasion at 1 uM measured up to 20 hrs by matrigel assay (reference value: 1151 to 1710 micrometer/hr); type: functional
U-251 [15] = test: Antiinvasive activity in human U251 cells assessed as velocity of invasion at 5 uM measured up to 20 hrs by matrigel assay (reference value: 1151 to 1710 micrometer/hr); type: functional
U-251 [16] = test: Antiinvasive activity in human U251 cells assessed as velocity of invasion at 10 uM measured up to 20 hrs by matrigel assay (reference value: 1151 to 1710 micrometer/hr); type: functional
A 172 [17] = test: Antimigratory activity in human A172 cells assessed as velocity of migration at 1 uM measured up to 20 hrs by wound scratch assay (reference value: 2650 to 3123 micrometer/hr); type: functional; summary of the method: as §2
A 172 [18] = test: Antimigratory activity in human A172 cells assessed as velocity of migration at 5 uM measured up to 20 hrs by wound scratch assay (reference value: 2650 to 3123 micrometer/hr); type: functional; summary of the method: as §2
A 172 [19] = test: Antimigratory activity in human A172 cells assessed as velocity of migration at 10 uM measured up to 20 hrs by wound scratch assay (reference value: 2650 to 3123 micrometer/hr); type: functional; summary of the method: as §2
A 172 [20] = test: Antiinvasive activity in human A172 cells assessed as velocity of invasion at 1 uM measured up to 20 hrs by matrigel assay (reference value: 2659 to 3047 micrometer/hr); type: functional
A 172 [21] = test: Antiinvasive activity in human A172 cells assessed as velocity of invasion at 5 uM measured up to 20 hrs by matrigel assay (reference value: 2659 to 3047 micrometer/hr); type: functional
A 172 [22] = test: Antiinvasive activity in human A172 cells assessed as velocity of invasion at 10 uM measured up to 20 hrs by matrigel assay (reference value: 2659 to 3047 micrometer/hr); type: functional
[23] = Antimigratory activity in patient-derived RN1 cells assessed as velocity of migration at 1 uM measured up to 20 hrs by wound scratch assay (reference value: 937 to 1174 micrometer/hr); type: functional, Homo sapiens; summary of the method: as §2
[24] = Antimigratory activity in patient-derived RN1 cells assessed as velocity of migration at 5 uM measured up to 20 hrs by wound scratch assay (reference value: 937 to 1174 micrometer/hr); type: functional, Homo sapiens; summary of the method: as §2
[25] = Antimigratory activity in patient-derived RN1 cells assessed as velocity of migration at 10 uM measured up to 20 hrs by wound scratch assay (reference value: 937 to 1174 micrometer/hr); type: functional, Homo sapiens; summary of the method: as §2

Structure (SMILES) | inhibition (Homo sapiens) | IC50 [1] | IC50 [2] | IC50 [3] | IC50 [4] | EC50 [5] | EC50 [6] | EC50 [7] | EC50 [8] | further results
CC(=O)O[C@H]1C(=O)[C@@]2(C)[C@H]([C@H](OC(=O)c3ccccc3)[C@]3(O)C[C@H](OC(=O)[C@H](O)[C@@H](NC(=O)c4ccccc4)c4ccccc4)C(C)=C1C3(C)C)[C@]1(OC(C)=O)CO[C@@H]1C[C@@H]2O | Active |  |  |  |  |  |  |  |  | 
CS(=O)(=O)Nc1ccc(-c2cnc3[nH]cc(-c4ccc(O)cc4)c3c2)cc1 |  | 0.724 µM | 0.056 µM | 0.13 µM | 0.044 µM | 14 µM | 42 µM | 13 µM | 42 µM | 
O=C(Nc1ccc(O)cc1)c1c[nH]c2ncc(-c3ccc(O)cc3)cc12 |  | > 1 µM | > 1 µM | > 1 µM | > 1 µM | > 50 µM | > 50 µM | > 50 µM | > 50 µM | 
Oc1ccc(-c2cnc3[nH]cc(-c4ccc(-c5nnn[nH]5)cc4)c3c2)cc1 |  | 0.416 µM | 0.28 µM | 0.172 µM | 0.085 µM | > 50 µM | > 50 µM | > 50 µM | > 50 µM | 
CC[C@]1(O)C[C@@H]2CN(CCc3c([nH]c4ccccc34)[C@@](C(=O)OC)(c3cc4c(cc3OC)N(C)[C@H]3[C@@](O)(C(=O)OC)[C@H](OC(C)=O)[C@]5(CC)C=CCN6CC[C@]43[C@@H]65)C2)C1 | Active |  |  |  |  |  |  |  |  | 
O=[N+]([O-])c1ccc(-c2cnc3[nH]cc(-c4ccc(O)cc4)c3c2)cc1 |  | > 1 µM | 0.212 µM | 0.198 µM | 0.187 µM | > 50 µM | > 50 µM | > 50 µM | > 50 µM | 
O=C(Nc1cccc(O)c1)c1cnc2[nH]cc(-c3ccc(O)cc3)c2c1 |  | 0.847 µM | 0.127 µM | 0.138 µM | 0.034 µM | 13.8 µM | 13.2 µM | 38.9 µM | 5.7 µM | 
Oc1ccc(-c2c[nH]c3ncc(-c4ccc5[nH]ccc5c4)cc23)cc1 |  | 0.644 µM | 0.204 µM | 0.051 µM | 0.026 µM | > 50 µM | > 50 µM | > 50 µM | 30 µM | 
Nc1ccc(-c2c[nH]c3ncc(-c4ccc(O)cc4)cc23)cc1 | inactive | > 1 µM | > 1 µM | > 1 µM | > 1 µM | > 50 µM | > 50 µM | > 50 µM | > 50 µM | EC50 (A 172 [9]): > 50 µM; EC50 (U-251 [10]): > 50 µM; Activity (U-251 [11]): 2331 um/hr; Activity (U-251 [12]): 2370 um/hr; Activity (U-251 [13]): 2702 um/hr; Activity (U-251 [14]): 1451 um/hr; Activity (U-251 [15]): 1481 um/hr; Activity (U-251 [16]): 1380 um/hr; Activity (A 172 [17]): 3123 um/hr; Activity (A 172 [18]): 3065 um/hr; Activity (A 172 [19]): 2827 um/hr; Activity (A 172 [20]): 2411 um/hr; Activity (A 172 [21]): 2232 um/hr; Activity (A 172 [22]): 2707 um/hr; Activity [23]: 1070 um/hr; Activity [24]: 929 um/hr; Activity [25]: 791 um/hr
